According to ChEMBL document CHEMBL3102786, “Anilides and quinolones with nitrogen-bearing substituents from benzothiophene and thienothiophene series: synthesis, photochemical synthesis, cytostatic evaluation, 3D-derived QSAR analysis and DNA-binding properties” (Eur J Med Chem, 2014):
Active and inactive are the calls of the source. No cut-off for these calls is given here.

How the values were obtained:
[1] = target: DNA topoisomerase 2-alpha (Homo sapiens) (UniProt P11388); test: Inhibition of DNA topoisomerase 2 (unknown origin)-mediated DNA cleavage assessed as linear band at 50 uM by agarose gel electrophoresis
DNA topoisomerase 2-alpha (Homo sapiens), sequence (P11388 whole entry): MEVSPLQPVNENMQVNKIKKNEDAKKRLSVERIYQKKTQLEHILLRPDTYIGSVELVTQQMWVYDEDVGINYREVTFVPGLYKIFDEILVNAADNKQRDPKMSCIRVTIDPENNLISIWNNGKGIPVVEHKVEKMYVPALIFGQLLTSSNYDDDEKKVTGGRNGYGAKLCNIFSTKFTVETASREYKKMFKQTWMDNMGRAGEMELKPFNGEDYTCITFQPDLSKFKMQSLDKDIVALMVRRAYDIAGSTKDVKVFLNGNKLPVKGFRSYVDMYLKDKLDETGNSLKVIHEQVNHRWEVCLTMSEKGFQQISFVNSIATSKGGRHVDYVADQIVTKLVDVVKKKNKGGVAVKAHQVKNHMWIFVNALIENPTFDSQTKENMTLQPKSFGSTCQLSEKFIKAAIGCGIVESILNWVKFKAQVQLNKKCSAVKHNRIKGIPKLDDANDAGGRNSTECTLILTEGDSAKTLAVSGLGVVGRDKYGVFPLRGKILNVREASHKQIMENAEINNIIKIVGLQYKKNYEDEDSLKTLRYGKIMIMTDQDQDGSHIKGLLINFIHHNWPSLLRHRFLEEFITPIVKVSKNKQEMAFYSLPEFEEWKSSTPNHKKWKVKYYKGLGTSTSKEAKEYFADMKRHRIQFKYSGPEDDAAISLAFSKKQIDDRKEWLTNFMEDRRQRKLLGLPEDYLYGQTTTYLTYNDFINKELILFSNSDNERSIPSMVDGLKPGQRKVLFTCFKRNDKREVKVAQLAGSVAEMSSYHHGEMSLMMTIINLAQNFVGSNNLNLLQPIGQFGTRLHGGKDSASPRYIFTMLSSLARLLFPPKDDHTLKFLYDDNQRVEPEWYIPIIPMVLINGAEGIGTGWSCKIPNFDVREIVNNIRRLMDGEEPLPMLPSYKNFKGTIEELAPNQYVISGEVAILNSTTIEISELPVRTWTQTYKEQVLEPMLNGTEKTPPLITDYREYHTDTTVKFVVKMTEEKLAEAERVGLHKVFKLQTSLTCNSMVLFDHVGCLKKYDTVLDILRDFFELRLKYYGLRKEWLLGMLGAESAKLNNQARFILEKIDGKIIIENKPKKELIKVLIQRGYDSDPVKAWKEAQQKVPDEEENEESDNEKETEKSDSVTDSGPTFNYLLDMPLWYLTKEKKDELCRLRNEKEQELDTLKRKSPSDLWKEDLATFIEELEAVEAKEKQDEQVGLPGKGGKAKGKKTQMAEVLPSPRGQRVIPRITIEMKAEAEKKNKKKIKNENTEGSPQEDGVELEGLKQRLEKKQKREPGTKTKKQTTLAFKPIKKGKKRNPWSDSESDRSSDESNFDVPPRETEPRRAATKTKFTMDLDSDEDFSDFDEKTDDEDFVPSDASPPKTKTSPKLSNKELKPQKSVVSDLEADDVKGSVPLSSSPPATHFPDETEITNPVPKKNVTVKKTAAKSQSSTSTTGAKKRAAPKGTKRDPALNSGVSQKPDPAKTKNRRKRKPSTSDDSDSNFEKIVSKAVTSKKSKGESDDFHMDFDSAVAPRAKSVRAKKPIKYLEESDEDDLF
How it was run: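 Topoisomerase II DNA cleavage assay was run per an earlier method, with etoposide as the Topo II poison positive control. Compounds came from 10 mM DMSO stocks freshly diluted in aqueous buffer.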

DNA [2] = test: Binding affinity to calf thymus DNA assessed as change in melting temperature at 1 drug/DNA ratio by spectrophotometry; assay type: nucleic-acid assay; settings: Bos taurus
How it was run: (§1)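 CT-DNA (20 µM) was dialyzed and incubated alone or with compound at drug/base-pair ratio R 0.25–1 in BPE buffer (6 mM Na2HPO4, 2 mM NaH2PO4, 1 mM EDTA, pH 7.1). A260 was read every min from 20–100 °C at 1 °C/min against a compound-matched reference. Tm was taken from the first-derivative midpoint, and ΔTm = Tm(drug+DNA) − Tm(DNA alone).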

DNA [3] = test: Binding affinity to calf thymus DNA assessed as change in melting temperature at 0.5 drug/DNA ratio by spectrophotometry; assay type: nucleic-acid assay; settings: Bos taurus; how it was run: as §1
[4] = Cytotoxicity against human H460 cells after 72 hrs by MTT assay; assay type: functional, cell-based, NCI-H460
How it was run: (§2)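 HCT 116 and H 460 were seeded at 3×10^4 cells/mL and MCF-7 at 5×10^4 cells/mL in DMEM with 10% FBS, 2 mM glutamine and antibiotics, at 37 °C in 5% CO2. Compounds were added after 24 h (DMSO <1%). After 72 h, MTT absorbance was read at 570 nm. Runs were technical quadruplicates with ≥2 biological replicates, and IC50 was obtained by linear interpolation around 50% growth.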

DNA [5] = test: Binding affinity to calf thymus DNA assessed as change in melting temperature at 0.25 drug/DNA ratio by spectrophotometry; assay type: nucleic-acid assay; settings: Bos taurus; how it was run: as §1
MCF7 = test: Cytotoxicity against human MCF7 cells after 72 hrs by MTT assay; assay type: functional, cell-based; how it was run: as §2
HCT-116 = test: Cytotoxicity against human HCT116 cells after 72 hrs by MTT assay; assay type: functional, cell-based; how it was run: as §2
[6] = target: T1, DNA topoisomerase 1 (Homo sapiens) (UniProt P11387); test: Inhibition of human topoisomerase 1-mediated DNA cleavage assessed as accumulation of nicked DNA at 1 to 50 uM by agarose gel electrophoresis
T1 sequence (whole entry): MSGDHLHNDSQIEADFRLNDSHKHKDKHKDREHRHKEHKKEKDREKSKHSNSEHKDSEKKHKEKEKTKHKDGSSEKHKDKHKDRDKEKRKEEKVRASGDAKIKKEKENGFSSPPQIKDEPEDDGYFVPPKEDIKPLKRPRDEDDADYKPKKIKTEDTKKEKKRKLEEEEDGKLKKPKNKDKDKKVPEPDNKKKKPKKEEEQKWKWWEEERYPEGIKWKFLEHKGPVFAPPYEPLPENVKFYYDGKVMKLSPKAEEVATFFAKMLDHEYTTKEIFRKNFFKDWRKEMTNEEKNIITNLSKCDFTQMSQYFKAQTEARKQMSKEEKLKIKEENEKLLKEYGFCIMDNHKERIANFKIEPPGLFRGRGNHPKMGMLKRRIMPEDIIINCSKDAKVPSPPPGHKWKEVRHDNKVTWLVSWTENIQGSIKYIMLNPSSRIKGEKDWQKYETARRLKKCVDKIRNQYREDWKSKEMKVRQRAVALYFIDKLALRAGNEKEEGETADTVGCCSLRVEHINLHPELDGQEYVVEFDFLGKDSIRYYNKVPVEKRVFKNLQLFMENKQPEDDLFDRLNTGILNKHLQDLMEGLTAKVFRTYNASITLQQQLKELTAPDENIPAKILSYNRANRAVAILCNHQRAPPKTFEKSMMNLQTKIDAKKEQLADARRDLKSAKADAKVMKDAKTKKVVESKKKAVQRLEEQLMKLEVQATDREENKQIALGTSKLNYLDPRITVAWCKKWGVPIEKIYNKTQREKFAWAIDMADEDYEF
How it was run: (§3)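 Supercoiled pUC19 plasmid was incubated with or without compound across the stated µM range, then relaxed with human topoisomerase I. Reactions were stopped with SDS and proteinase K. Samples were run on a 1% agarose gel in TBE for 2 h at 120 V and post-stained with ethidium bromide. Supercoiled, relaxed and nicked bands were scored under UV.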

Nucleic Acid [7] = test: Binding affinity to Escherichia coli supercoiled pUC19 DNA assessed as intercalation at 20 to 50 uM by agarose gel electrophoresis in presence of human DNA topoisomerase 1; assay type: nucleic-acid assay; how it was run: as §3
DNA [8] = test: Binding affinity to calf thymus DNA assessed as hypochromic effect at 20 uM by UV-Visible spectroscopy relative to control; assay type: nucleic-acid assay; settings: Bos taurus
How it was run: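 Compound (20 µM) in BPE buffer pH 7.1 was titrated with CT-DNA, 10–100 µM in 10 µM steps and then to 200 µM in 20 µM steps (base pairs). Spectra were recorded from 230–530 nm in a 10 mm quartz cuvette, referenced against a cuvette holding the same DNA concentration.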

Nucleic Acid [9] = test: Binding affinity to Escherichia coli supercoiled pUC19 DNA assessed as intercalation at 1 to 50 uM by agarose gel electrophoresis in presence of human DNA topoisomerase 1; assay type: nucleic-acid assay; how it was run: as §3
Nucleic Acid [10] = test: Binding affinity to Escherichia coli supercoiled pUC19 DNA assessed as intercalation at 0.2 to 5 uM by agarose gel electrophoresis in presence of human DNA topoisomerase 1; assay type: nucleic-acid assay; how it was run: as §3
[11] = Binding affinity to DNA (unknown origin) assessed as inhibition of DNase1-mediated cleavage at 2 to 5 uM by DNase1 footprinting assay
How it was run: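 DNase I footprinting run essentially per an earlier protocol. Gels were exposed to a storage screen at room temperature and then scanned. Compounds were made as 10 mM DMSO stocks and freshly diluted into aqueous buffer.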

DNA [12] = test: Binding affinity to calf thymus DNA at 50 uM by circular dichroism spectra analysis; assay type: nucleic-acid assay; settings: Bos taurus
How it was run: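 Drug (50 µM) was incubated in BPE buffer with or without CT-DNA at 0.1–100 µM. CD spectra were recorded from 480 to 230 nm in a 10 mm quartz cell at 20 °C under Peltier control.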

[13] = target: DNA topoisomerase 2-alpha (Homo sapiens) (UniProt P11388); settings: 20 to 50 uM

Topo II DNA cleavage inhibition (active/not active) [1]	Activity (DNA [2])	Activity (DNA [3])	Activity (DNA [5])	inhibition [6]	SMILES	IC50 ([4]; Homo sapiens, NCI-H460, 72 h) [µM]	IC50 (MCF7; Homo sapiens, MCF7, 72 h) [µM]	IC50 (HCT-116; Homo sapiens, HCT-116, 72 h) [µM]	further results
inactive	inactive	inactive	inactive		O=C(Nc1ccc([N+](=O)[O-])cc1)c1sc2ccccc2c1Cl	55	> 100	≥ 100	
inactive	inactive	inactive	inactive		CN(C)c1ccc(NC(=O)c2sc3ccccc3c2Cl)cc1	> 100	> 100	> 100	
inactive	inactive	inactive	inactive		CC(=O)Nc1ccc(NC(=O)c2sc3ccccc3c2Cl)cc1	> 100	> 100	> 100	
inactive	inactive	inactive	inactive	inactive	CN(C)c1ccc2[nH]c(=O)c3sc4ccccc4c3c2c1	37	7	7	Activity (Nucleic Acid [9]): inactive
inactive	inactive	inactive	inactive	inactive	Nc1ccc(NC(=O)c2sc3ccccc3c2Cl)cc1 [listing 2 of 3 here]				Activity (Nucleic Acid [9]): inactive
inactive				inactive	CN(C)c1ccc2c(c1)c1c(sc3ccccc31)c(=O)n2C	13	16	5	Activity (Nucleic Acid [7]): Active; Activity (DNA [8]): 46%; ΔTm (DNA [2]): 3 °C; ΔTm (DNA [3]): 0 °C
Active				inactive	C[N+](C)(C)c1ccc(NC(=O)c2sc3ccccc3c2Cl)cc1	20	17	17	Activity (Nucleic Acid [7]): Active; Activity (DNA [8]): 23%; ΔTm (DNA [2]): 3 °C; ΔTm (DNA [3]): 1 °C

Continued, molecule first:

SMILES	Topo II DNA cleavage inhibition (active/not active) [1]	Activity (DNA [2])	Activity (DNA [3])	Activity (DNA [5])	inhibition [6]	IC50 ([4]; Homo sapiens, NCI-H460, 72 h) [µM]	IC50 (MCF7; Homo sapiens, MCF7, 72 h) [µM]	IC50 (HCT-116; Homo sapiens, HCT-116, 72 h) [µM]	further results
Nc1ccc2[nH]c(=O)c3sc4ccccc4c3c2c1 [listing 1 of 3 here]	inactive	inactive	inactive	inactive	inactive				Activity (Nucleic Acid [7]): Active; Activity (DNA [8]): 58%; ΔTm (DNA [3]): 2 °C
Nc1ccc(NC(=O)c2sc3ccccc3c2Cl)cc1 [listing 1 of 3 here]						> 100		≥ 100	IC50 (MCF7; mcf7): 24 µM
O=c1[nH]c2ccc([N+](=O)[O-])cc2c2c1sc1ccccc12	inactive				inactive	18	49	22	Activity (Nucleic Acid [9]): inactive
CC(=O)Nc1ccc2c(c1)c1c(sc3ccccc31)c(=O)n2CCCN(C)C	inactive				inactive	0.3	0.6	0.2	Activity (Nucleic Acid [10]): Active; Activity [11]: Active; Activity (DNA [8]): 24%; ΔTm (DNA [2]): 19 °C; ΔTm (DNA [3]): 12.7 °C; ΔTm (DNA [5]): 10 °C
Nc1ccc2[nH]c(=O)c3sc4ccccc4c3c2c1 [listing 2 of 3 here]									IC50 ([4]; nci-h460): 9 µM; IC50 (HCT-116; hct-116): 4 µM
O=C(Nc1ccc([N+](=O)[O-])cc1)c1sc2sccc2c1Cl						> 100	≥ 100	> 100	
Cn1c(=O)c2sc3ccccc3c2c2cc([N+](C)(C)C)ccc21	inactive				inactive	18	10	5	Activity (Nucleic Acid [10]): Active; Activity [11]: Active; Activity (DNA [12]): inactive; Activity (DNA [8]): 48%; ΔTm (DNA [2]): 5.9 °C; ΔTm (DNA [3]): 2.9 °C
COc1cc([C@@H]2c3cc4c(cc3[C@@H](O[C@@H]3O[C@@H]5CO[C@@H](C)O[C@H]5[C@H](O)[C@H]3O)[C@H]3COC(=O)[C@H]23)OCO4)cc(OC)c1O									inhibition [13]: Active
CN(C)c1ccc(NC(=O)c2sc3sccc3c2Cl)cc1						> 100	> 100	> 100	
Nc1ccc2[nH]c(=O)c3sc4ccccc4c3c2c1 [listing 3 of 3 here]						6	2	3	
CC(=O)Nc1ccc2[nH]c(=O)c3sc4ccccc4c3c2c1	inactive	inactive	inactive	inactive	inactive	> 100	76	30	Activity (Nucleic Acid [7]): Active
CC(=O)N(C)c1ccc2c(c1)c1c(sc3ccccc31)c(=O)n2C						40	≥ 100	14	
CC(=O)Nc1ccc(NC(=O)c2sc3sccc3c2Cl)cc1						> 100	> 100	≥ 100	
Nc1ccc(NC(=O)c2sc3ccccc3c2Cl)cc1 [listing 3 of 3 here]									IC50 (MCF7; mcf7): ≥ 100 µM
C[N+](C)(C)c1ccc2[nH]c(=O)c3sc4ccccc4c3c2c1	inactive				inactive	> 100	50	> 100	Activity (Nucleic Acid [10]): Active; Activity [11]: Active; Activity (DNA [12]): inactive; Activity (DNA [8]): 49%; ΔTm (DNA [2]): 16.9 °C; ΔTm (DNA [3]): 12.8 °C; ΔTm (DNA [5]): 10 °C
